Measurements of several laboratories.
APLNR: Apelin receptor (APLNR, Homo sapiens, UniProt P35414)
ADRA2C: Alpha-2C adrenergic receptor (ADRA2C, Homo sapiens, UniProt P18825)
ESR1: Estrogen receptor (ESR1, Homo sapiens, UniProt P03372)
Si: Sucrase-isomaltase, intestinal (Si, Rattus norvegicus, UniProt P23739)
PLK4: Serine/threonine-protein kinase PLK4 (PLK4, Homo sapiens, UniProt O00444)

Compound | target | read-out | action | method | pH | measurement | value
CC[C@H](C)[C@H](NC(=O)[C@H](CCSC)NC(=O)[C@H](CCC(N)=O)NC(=O)[C@H](CCCNC(=N)N)NC(=O)[C@H](Cc1ccccc1)NC(=O)CN)C(=O)N[C@@H](C)C(=O)N[C@@H](CCCNC(=N)N)C(=O)N[C@@H](C)C(=O)N[C@@H](CCCCN)C(=O)N[C@@H](Cc1ccc(O)cc1)C(=O)N[C@@H](CCC(N)=O)C(=O)NCC(=O)N[C@@H](CC(C)C)C(=O)N[C@@H](CC(C)C)C(=O)N[C@@H](Cc1ccc(O)cc1)C(=O)O | APLNR | calcium signal | agonist | fluorescence | – | EC50 | 614 nM
CCCCC1CNC2CCc3ccc(OC)cc3C12 (racemic) | ADRA2C | ligand displacement | – | radioligand | – | Ki | 622 nM
C[C@H](CCCOS(=O)(=O)O)[C@H]1CC[C@H]2[C@@H]3CC[C@H]4C[C@@H](O)CC[C@]4(C)[C@H]3CC[C@]12C | cGMP-inhibited 3',5'-cyclic phosphodiesterase 3A (PDE3A, Homo sapiens, UniProt Q14432) | enzyme activity | inhibitor | – | – | IC50 | 7050 nM
CC(C)(c1ccc(O)cc1)c1ccc(C(C)(C)c2ccc(O)cc2)cc1 | ESR1 | reporter gene | antagonist | luciferase | – | IC50 | 2900 nM
CCCCCc1cc(O)c(C/C=C(\C)CCC=C(C)C)c(O)c1 | Si | enzyme activity | inhibitor | absorbance | – | IC50 | 620000 nM
CC[C@H](C)[C@H](NC(=O)[C@H](CCCCN)NC(=O)[C@H](CCCCN)NC(=O)[C@H](C)NC(=O)[C@H](C)NC(=O)[C@@H](NC(=O)[C@H](CCCNC(=N)N)NC(=O)[C@H](CCSC)NC(=O)[C@H](CCC(N)=O)NC(=O)[C@H](CCC(=O)O)NC(=O)[C@H](CCCCN)NC(=O)[C@@H](N)CO)[C@@H](C)CC)C(=O)NCC(=O)N[C@@H](CC(C)C)C(=O)N[C@@H](CC(C)C)C(=O)N[C@@H](CCC(=O)O)C(=O)O | APLNR | calcium signal | antagonist | fluorescence | – | IC50 | 20300 nM
CC(C)(C)C#Cc1cc(-c2ccnc(N)c2)cc2c(N)n[nH]c12 | Inhibitor of nuclear factor kappa-B kinase subunit beta (IKBKB, Homo sapiens, UniProt O14920) | enzyme activity | inhibitor | FRET | – | IC50 | 4590 nM
Clc1ccc(C(c2ccccc2Cl)C(Cl)(Cl)Cl)cc1 (stereo not shown) | Glucocorticoid receptor (NR3C1, Homo sapiens, UniProt P04150) | ligand displacement | – | – | – | IC50 | 2720 nM
CCCCCc1cc(O)c2c(c1)OC(C)(CCC=C(C)C)C=C2 (stereo not shown) | Si | enzyme activity | inhibitor | absorbance | – | IC50 | 540000 nM
CC[C@H](C)[C@H](NC(=O)[C@@H](N)CCC(=O)O)C(=O)N[C@@H](C)C(=O)N1CCC[C@H]1C(=O)N[C@H](C(=O)N[C@@H](CC(C)C)C(=O)N[C@@H](Cc1c[nH]cn1)C(=O)N[C@@H](CO)C(=O)N[C@H](C(=O)O)[C@@H](C)OP(=O)(O)O)C(C)C | PLK4 | binding | – | MST | pH 8 | Kd | 22.9 nM
CC(c1ccccc1)(c1ccc(O)cc1)c1ccc(O)cc1 | ESR1 | reporter gene | antagonist | luciferase | – | IC50 | 20700 nM
CC(C)C[C@@H]1NC(=O)[C@H](CCCNC(=N)N)NC(=O)[C@@H]2CCCN2C(=O)[C@H](CCCNC(=N)N)NC(=O)[C@@H](NC(=O)[C@H](Cc2c[nH]cn2)NC(=O)[C@H](CCCCN)NC(=O)[C@@H]2CSSC[C@H](N)C(=O)N[C@@H](CCCNC(=N)N)C(=O)N3CCC[C@H]3C(=O)N[C@@H](CCCNC(=N)N)C(=O)N[C@@H](CC(C)C)C(=O)N2)CSSC[C@@H](C(=O)O)NC1=O | APLNR | β-arrestin recruitment | antagonist | – | – | IC50 | 10100 nM
CC(C)C[C@H](NC(=O)[C@H](CCCNC(=N)N)NC(=O)[C@H](CCCNC(=N)N)NC(=O)[C@H](CS)NC(=O)[C@H](CCCNC(=N)N)NC(=O)[C@H](CCC(=O)O)NC(=O)[C@H](CCCNC(=N)N)NC(=O)[C@@H](N)CO)C(=O)N[C@@H](Cc1c[nH]cn1)C(=O)N[C@@H](CO)C(=O)N[C@@H](CC(C)C)C(=O)N1CCC[C@H]1C(=O)N[C@@H](CC(C)C)C(=O)N[C@@H](Cc1ccccc1)C(=O)N1CCC[C@H]1C(=O)O | APLNR | calcium signal | agonist | fluorescence | – | EC50 | 4.2 nM
CC(C)C[C@H](NC(=O)[C@H](CC(C)C)NC(=O)[C@@H]1CCCN1C(=O)[C@H](C)NC(=O)[C@@H](NC(=O)[C@H](C)N)C(C)C)C(=O)N[C@@H](Cc1c[nH]cn1)C(=O)N[C@@H](CO)C(=O)N[C@H](C(=O)O)[C@@H](C)OP(=O)(O)O | PLK4 | binding | – | MST | pH 8 | Kd | 39.8 nM
CC[C@H](C)[C@H](NC(=O)[C@H](CO)NC(=O)[C@H](Cc1c[nH]cn1)NC(=O)[C@H](Cc1ccccc1)NC(=O)[C@H](CCCCN)NC(=O)[C@H](CCCCN)NC(=O)[C@H](CS)NC(=O)[C@H](CC(C)C)NC(=O)[C@H](CCC(=O)O)NC(=O)[C@@H]1CCCN1C(=O)[C@@H](N)CO)C(=O)N1CCC[C@H]1C(=O)N[C@@H](CC(C)C)C(=O)N[C@@H](Cc1ccccc1)C(=O)N1CCC[C@H]1C(=O)O | APLNR | calcium signal | agonist | fluorescence | – | EC50 | 127 nM
COc1cc2c(cc1OC)CN(CCc1ccc(NC(=O)c3cccc4c(=O)c5cccc(OC)c5[nH]c34)cc1)CC2 | ADRA2C | cell-free assay | – | – | – | Ki | 150 nM
